ChEMBL document CHEMBL4689842, “EUbOPEN Chemogenomics Library wave 1” (2021)
“And” between values parts separate entries of the source, which are not always exact repeats. Identical values can stand only once.

Assays:
Type in all cases: toxicity, cell-based
HEK-293T = assay: Multiplex assay against HEK293T; conditions: human, 1 µM, compound concentration 1 uM;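 for Population Tubulin-Different-Phenotype (%): share of the cells with healthy nuclei that show this phenotype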
In short: (§1)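 Tubulin, mitochondrial-mass and membrane-permeability phenotypes are per cents of healthy-nucleus cells. Cells were gated by CellPathfinder machine learning into Hoechst high-intensity objects or normal cells, normal cells into healthy, pyknosed or fragmented nuclei, and pyknosed cells into mitotic or apoptotic. Before that, live cells stained at seeding with Hoechst33342, BioTracker Green Microtubule Cytoskeleton Dye, MitoTracker Red and Annexin V Alexa Fluor 680 were imaged on a CQ1 microscope at 37°C and 5% CO2 after compound addition.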

Fibroblast = assay: Incucyte cell viability with human fibroblast; conditions: 10 µM, compound concentration 10 uM; note: filed as whole numbers so only -1 and 0 and 1 occur
U2OS = assay: Multiplex assay against U2OS; conditions: human, 1 µM, compound concentration 1 uM; in short: as §1

With `CC[C@@H]1C(=O)N(C)c2cnc(Nc3ccc(C(=O)N[C@H]4CC[C@H](N5CCN(CC6CC6)CC5)CC4)cc3OC)nc2N1C(C)C` [VOLASERTIB] the “Population Apoptotic (%)” value (HEK-293T; 12 h, replicate 1) was 44% and 18%, the “Population Fragmented Nuclei (%)” value (HEK-293T; 12 h, replicate 1) was 29% and 10% and the “Population Healthy Nuclei (%)” value (HEK-293T; 12 h, replicate 1) was 31% and 58%. The “Population Hoechst High Intensity Objects (%)” value (HEK-293T; 12 h, replicate 1) was 18% and 13%, the “Population Membrane Permeable-Phenotype (%)” value (HEK-293T; 12 h, replicate 1) was 15% and 21% and the “Population Mitotic Cells (%)” value (HEK-293T; 12 h, replicate 1) was 55% and 81%. The “Population Normal (%)” value (HEK-293T; 12 h, replicate 1) was 81% and 86%, the “Population Pyknosed Nuclei (%)” value (HEK-293T; 12 h, replicate 1) was 38% and 30% and the “Population Tubulin-Different-Phenotype (%)” value (HEK-293T; 12 h, replicate 1) was 77% and 61%. For the same molecule, the “Total Cell Count” value (HEK-293T; 12 h, replicate 1) was 539 and 544, the “Population Fragmented Nuclei (%)” value (HEK-293T; 12 h, replicate 2) was 3% and the “Population Healthy Nuclei (%)” value (HEK-293T; 12 h, replicate 2) was 76%. The “Population Hoechst High Intensity Objects (%)” value (HEK-293T; 12 h, replicate 2) was 2% and 5%, the “Population Membrane Permeable-Phenotype (%)” value (HEK-293T; 12 h, replicate 2) was 18% and 12% and the “Population Mitochondria Different-Phenotype (%)” value (HEK-293T; 12 h, replicate 2) was 31% and 62%. The “Population Mitotic Cells (%)” value (HEK-293T; 12 h, replicate 2) was 93% and 80%, the “Population Normal (%)” value (HEK-293T; 12 h, replicate 2) was 97% and 94% and the “Population Pyknosed Nuclei (%)” value (HEK-293T; 12 h, replicate 2) was 19%. For the same molecule, the “Population Tubulin-Different-Phenotype (%)” value (HEK-293T; 12 h, replicate 2) was 87% and 96%, the “Total Cell Count” value (HEK-293T; 12 h, replicate 2) was 982 and 1003 and the “Population Healthy Nuclei (%)” value (HEK-293T; 24 h, replicate 1) was 30% and 54%. For the same molecule, the “Population Hoechst High Intensity Objects (%)” value (HEK-293T; 24 h, replicate 1) was 21% and 9%, the “Population Membrane Permeable-Phenotype (%)” value (HEK-293T; 24 h, replicate 1) was 9% and 11% and the “Population Mitotic Cells (%)” value (HEK-293T; 24 h, replicate 1) was 53% and 84%. The “Population Normal (%)” value (HEK-293T; 24 h, replicate 1) was 78% and 90%, the “Population Pyknosed Nuclei (%)” value (HEK-293T; 24 h, replicate 1) was 36% and 34% and the “Population Tubulin-Different-Phenotype (%)” value (HEK-293T; 24 h, replicate 1) was 77% and 76%. The “Total Cell Count” value (HEK-293T; 24 h, replicate 1) was 579 and 547, the “Population Apoptotic (%)” value (HEK-293T; 24 h, replicate 2) was 6% and 12% and the “Population Fragmented Nuclei (%)” value (HEK-293T; 24 h, replicate 2) was 3% and 7%. The “Population Healthy Nuclei (%)” value (HEK-293T; 24 h, replicate 2) was 47% and 61%, the “Population Hoechst High Intensity Objects (%)” value (HEK-293T; 24 h, replicate 2) was 3% and 6% and the “Population Membrane Permeable-Phenotype (%)” value (HEK-293T; 24 h, replicate 2) was 7% and 10%. For the same molecule, the “Population Mitochondria Different-Phenotype (%)” value (HEK-293T; 24 h, replicate 2) was 28% and 53%, the “Population Mitotic Cells (%)” value (HEK-293T; 24 h, replicate 2) was 93% and 87% and the “Population Normal (%)” value (HEK-293T; 24 h, replicate 2) was 96% and 93%. For the same molecule, the “Population Pyknosed Nuclei (%)” value (HEK-293T; 24 h, replicate 2) was 48% and 30%, the “Population Tubulin-Different-Phenotype (%)” value (HEK-293T; 24 h, replicate 2) was 91% and 83% and the “Total Cell Count” value (HEK-293T; 24 h, replicate 2) was 956 and 1101. For the same molecule, the “Growth Rate” value (Fibroblast; 0 h, replicate number 1, timepoint 0 hours) was 0, the “Growth Rate” value (Fibroblast; 12 h, replicate number 1, timepoint 12 hours) was 0 and the “Growth Rate” value (Fibroblast; 12 h, replicate number 2, timepoint 12 hours) was 1. For the same molecule, the “Growth Rate” value (Fibroblast; 18 h, replicate number 1, timepoint 18 hours) was 0, the “Growth Rate” value (Fibroblast; 24 h, replicate number 1, timepoint 24 hours) was 0 and the “Population Apoptotic (%)” value (U2OS; 12 h, replicate 1) was 60% and 78%. For the same molecule, the “Population Fragmented Nuclei (%)” value (U2OS; 12 h, replicate 1) was 8% and 12%, the “Population Healthy Nuclei (%)” value (U2OS; 12 h, replicate 1) was 81% and 61% and the “Population Hoechst High Intensity Objects (%)” value (U2OS; 12 h, replicate 1) was 4% and 3%. The “Population Membrane Permeable-Phenotype (%)” value (U2OS; 12 h, replicate 1) was 46% and 31%, the “Population Mitochondria Different-Phenotype (%)” value (U2OS; 12 h, replicate 1) was 32% and 71% and the “Population Mitotic Cells (%)” value (U2OS; 12 h, replicate 1) was 40% and 21%. For the same molecule, the “Population Normal (%)” value (U2OS; 12 h, replicate 1) was 95% and 96%, the “Population Pyknosed Nuclei (%)” value (U2OS; 12 h, replicate 1) was 10% and 25% and the “Population Tubulin-Different-Phenotype (%)” value (U2OS; 12 h, replicate 1) was 88% and 100%. The “Total Cell Count” value (U2OS; 12 h, replicate 1) was 145 and 156, the “Population Apoptotic (%)” value (U2OS; 12 h, replicate 2) was 75% and 76% and the “Population Fragmented Nuclei (%)” value (U2OS; 12 h, replicate 2) was 11% and 18%. For the same molecule, the “Population Healthy Nuclei (%)” value (U2OS; 12 h, replicate 2) was 82% and 57%, the “Population Hoechst High Intensity Objects (%)” value (U2OS; 12 h, replicate 2) was 21% and 7% and the “Population Membrane Permeable-Phenotype (%)” value (U2OS; 12 h, replicate 2) was 30% and 61%. The “Population Mitochondria Different-Phenotype (%)” value (U2OS; 12 h, replicate 2) was 46% and 96%, the “Population Mitotic Cells (%)” value (U2OS; 12 h, replicate 2) was 25% and 24% and the “Population Normal (%)” value (U2OS; 12 h, replicate 2) was 78% and 92%. For the same molecule, the “Population Tubulin-Different-Phenotype (%)” value (U2OS; 12 h, replicate 2) was 94%, the “Total Cell Count” value (U2OS; 12 h, replicate 2) was 110 and 80 and the “Population Apoptotic (%)” value (U2OS; 24 h, replicate 1) was 66% and 77%. For the same molecule, the “Population Fragmented Nuclei (%)” value (U2OS; 24 h, replicate 1) was 10% and the “Population Healthy Nuclei (%)” value (U2OS; 24 h, replicate 1) was 76% and 58%.
